In ChEMBL document CHEMBL3414496, “Synthesis and biological evaluation of novel 2-heteroarylimino-1,3-thiazolidin-4-ones as potential anti-tumor agents” (Eur J Med Chem, 2015):

Test system: HT-29
Assay: Cytotoxicity against human HT-29 cells after 72 hrs by MTT assay
Type: functional, cell-based
Conditions: HT-29, 72 h
Method in brief: (§1)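 Cells seeded at 10^4/well, exposed 24 h later to graded concentrations (0.01–100 µM) for 72 h at 37°C; MTT 0.5 mg/ml for 2 h, formazan dissolved in DMSO, absorbance at 570 nm. […] Colon lines in DMEM, breast lines in RPMI, both with 10% FCS.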

| Compound | IC50 |
| --- | --- |
| COc1cccc(N2C(=O)CS/C2=N\c2csc(-c3cccc4ccccc34)c2)c1 | > 50 µM |
| O=C1N/C(=N/c2csc(-c3ccc(Cl)cc3)c2)S/C1=C\c1ccc(F)cc1 | 4.1 µM |
| O=C1N/C(=N/c2csc(-c3ccc(Cl)cc3)c2)S/C1=C\c1ccc2ccccc2c1 | 3.7 µM |
| O=C1CS/C(=N\c2csc(-c3ccc(Cl)cc3)c2)N1 | 17.1 µM |
| O=C1CS/C(=N\c2csc(-c3ccc(Cl)cc3)c2)N1c1ccc(Cl)cc1 | 36.6 µM |
| O=C1N/C(=N/c2nc(-c3ccc(Cl)cc3)cs2)S/C1=C\c1ccc(F)cc1 | 2.9 µM |
| O=C1N/C(=N/c2csc(-c3ccc(Cl)cc3)c2)S/C1=C\c1ccc(Cl)cc1 | 2.8 µM |
| O=C1N/C(=N/c2nc(-c3ccc(Cl)cc3)cs2)S/C1=C\c1ccc2ccccc2c1 | 1.8 µM |
| Cc1ccc(/C=C2\S/C(=N\c3nc(-c4ccc(Cl)cc4)cs3)NC2=O)cc1 | 0.5 µM |
| O=C1CS/C(=N\c2csc(-c3ccccc3)c2)N1 | > 50 µM |
| COc1ccc(N2C(=O)CS/C2=N\c2csc(-c3ccc(Cl)cc3)c2)cc1OC | 14.1 µM |
| Cc1ccc(-c2cc(/N=C3/NC(=O)CS3)cs2)cc1 | > 50 µM |
| O=C1CS/C(=N\c2nc(-c3ccc(Cl)cc3)cs2)N1 | 8.9 µM |
| O=C1CS/C(=N\c2csc(-c3ccc(Cl)cc3)c2)N1c1ccccc1 | 41.4 µM |
| COc1ccc(-c2cc(/N=C3/NC(=O)CS3)cs2)cc1 | > 50 µM |

Test system: not listed separately
Assay: Cytotoxicity against human HCT116 cells after 72 hrs by MTT assay
Type: functional, cell-based
Conditions: HCT-116, 72 h
Method in brief: as §1

| Compound | IC50 |
| --- | --- |
| O=C1N/C(=N/c2csc(-c3ccc(Cl)cc3)c2)S/C1=C\c1ccc(F)cc1 | 7.4 µM |
| O=C1N/C(=N/c2csc(-c3ccc(Cl)cc3)c2)S/C1=C\c1ccc2ccccc2c1 | 3 µM |
| O=C1CS/C(=N\c2csc(-c3ccc(Cl)cc3)c2)N1 | > 50 µM |
| O=C1N/C(=N/c2nc(-c3ccc(Cl)cc3)cs2)S/C1=C\c1ccc(F)cc1 | 7.5 µM |
| O=C1N/C(=N/c2csc(-c3ccc(Cl)cc3)c2)S/C1=C\c1ccc(Cl)cc1 | 11.6 µM |
| O=C1N/C(=N/c2nc(-c3ccc(Cl)cc3)cs2)S/C1=C\c1ccc2ccccc2c1 | 1.2 µM |
| Cc1ccc(/C=C2\S/C(=N\c3nc(-c4ccc(Cl)cc4)cs3)NC2=O)cc1 | 0.5 µM |
| O=C1CS/C(=N\c2csc(-c3ccccc3)c2)N1 | > 50 µM |
| COc1ccc(N2C(=O)CS/C2=N\c2csc(-c3ccc(Cl)cc3)c2)cc1OC | 49.8 µM |
| Cc1ccc(-c2cc(/N=C3/NC(=O)CS3)cs2)cc1 | > 50 µM |
| O=C1CS/C(=N\c2nc(-c3ccc(Cl)cc3)cs2)N1 | 23.8 µM |
| COc1ccc(-c2cc(/N=C3/NC(=O)CS3)cs2)cc1 | > 50 µM |

Test system: SW-620
Assay: Cytotoxicity against human SW620 cells after 72 hrs by MTT assay
Type: functional, cell-based
Conditions: SW-620, 72 h
Method in brief: as §1

| Compound | IC50 |
| --- | --- |
| O=C1N/C(=N/c2csc(-c3ccc(Cl)cc3)c2)S/C1=C\c1ccc(F)cc1 | 8.7 µM |
| O=C1N/C(=N/c2csc(-c3ccc(Cl)cc3)c2)S/C1=C\c1ccc2ccccc2c1 | > 50 µM |
| O=C1CS/C(=N\c2csc(-c3ccc(Cl)cc3)c2)N1 | > 50 µM |
| O=C1CS/C(=N\c2csc(-c3ccc(Cl)cc3)c2)N1c1ccc(Cl)cc1 | > 50 µM |
| O=C1N/C(=N/c2nc(-c3ccc(Cl)cc3)cs2)S/C1=C\c1ccc(F)cc1 | > 50 µM |
| O=C1N/C(=N/c2csc(-c3ccc(Cl)cc3)c2)S/C1=C\c1ccc(Cl)cc1 | 4.6 µM |
| O=C1N/C(=N/c2nc(-c3ccc(Cl)cc3)cs2)S/C1=C\c1ccc2ccccc2c1 | 20.3 µM |
| Cc1ccc(/C=C2\S/C(=N\c3nc(-c4ccc(Cl)cc4)cs3)NC2=O)cc1 | 0.89 µM |
| O=C1CS/C(=N\c2csc(-c3ccccc3)c2)N1 | > 50 µM |
| COc1ccc(N2C(=O)CS/C2=N\c2csc(-c3ccc(Cl)cc3)c2)cc1OC | > 50 µM |
| Cc1ccc(-c2cc(/N=C3/NC(=O)CS3)cs2)cc1 | > 50 µM |
| O=C1CS/C(=N\c2nc(-c3ccc(Cl)cc3)cs2)N1 | > 50 µM |
| COc1ccc(-c2cc(/N=C3/NC(=O)CS3)cs2)cc1 | > 50 µM |

Test system: MCF7
Assay: Cytotoxicity against human MCF7 cells after 72 hrs by MTT assay
Type: functional, cell-based
Conditions: MCF7, 72 h
Method in brief: as §1

| Compound | IC50 |
| --- | --- |
| COc1cccc(N2C(=O)CS/C2=N\c2csc(-c3cccc4ccccc34)c2)c1 | > 50 µM |
| O=C1N/C(=N/c2csc(-c3ccc(Cl)cc3)c2)S/C1=C\c1ccc(F)cc1 | > 50 µM |
| O=C1N/C(=N/c2csc(-c3ccc(Cl)cc3)c2)S/C1=C\c1ccc2ccccc2c1 | 1.2 µM |
| O=C1CS/C(=N\c2csc(-c3ccc(Cl)cc3)c2)N1 | > 50 µM |
| O=C1CS/C(=N\c2csc(-c3ccc(Cl)cc3)c2)N1c1ccc(Cl)cc1 | > 50 µM |
| O=C1N/C(=N/c2nc(-c3ccc(Cl)cc3)cs2)S/C1=C\c1ccc(F)cc1 | > 50 µM |
| O=C1N/C(=N/c2csc(-c3ccc(Cl)cc3)c2)S/C1=C\c1ccc(Cl)cc1 | 6.7 µM |
| O=C1N/C(=N/c2nc(-c3ccc(Cl)cc3)cs2)S/C1=C\c1ccc2ccccc2c1 | 0.3 µM |
| Cc1ccc(/C=C2\S/C(=N\c3nc(-c4ccc(Cl)cc4)cs3)NC2=O)cc1 | 0.4 µM |
| O=C1CS/C(=N\c2csc(-c3ccccc3)c2)N1 | > 50 µM |
| COc1ccc(N2C(=O)CS/C2=N\c2csc(-c3ccc(Cl)cc3)c2)cc1OC | 18.7 µM |
| Cc1ccc(-c2cc(/N=C3/NC(=O)CS3)cs2)cc1 | > 50 µM |
| O=C1CS/C(=N\c2nc(-c3ccc(Cl)cc3)cs2)N1 | > 50 µM |
| O=C1CS/C(=N\c2csc(-c3ccc(Cl)cc3)c2)N1c1ccccc1 | > 50 µM |
| COc1ccc(-c2cc(/N=C3/NC(=O)CS3)cs2)cc1 | > 50 µM |

Test system: MDA-MB-231
Assay: Cytotoxicity against human MDA-MB-231 cells after 72 hrs by MTT assay
Type: functional, cell-based
Conditions: MDA-MB-231, 72 h
Method in brief: as §1

| Compound | IC50 |
| --- | --- |
| O=C1N/C(=N/c2csc(-c3ccc(Cl)cc3)c2)S/C1=C\c1ccc2ccccc2c1 | 1.8 µM |
| O=C1CS/C(=N\c2csc(-c3ccc(Cl)cc3)c2)N1 | > 50 µM |
| O=C1N/C(=N/c2nc(-c3ccc(Cl)cc3)cs2)S/C1=C\c1ccc(F)cc1 | > 50 µM |
| O=C1N/C(=N/c2csc(-c3ccc(Cl)cc3)c2)S/C1=C\c1ccc(Cl)cc1 | 6.4 µM |
| O=C1N/C(=N/c2nc(-c3ccc(Cl)cc3)cs2)S/C1=C\c1ccc2ccccc2c1 | 0.9 µM |
| Cc1ccc(/C=C2\S/C(=N\c3nc(-c4ccc(Cl)cc4)cs3)NC2=O)cc1 | 0.8 µM |
| O=C1CS/C(=N\c2csc(-c3ccccc3)c2)N1 | > 50 µM |
| COc1ccc(N2C(=O)CS/C2=N\c2csc(-c3ccc(Cl)cc3)c2)cc1OC | 46.9 µM |
| Cc1ccc(-c2cc(/N=C3/NC(=O)CS3)cs2)cc1 | > 50 µM |
| O=C1CS/C(=N\c2nc(-c3ccc(Cl)cc3)cs2)N1 | > 50 µM |
| COc1ccc(-c2cc(/N=C3/NC(=O)CS3)cs2)cc1 | > 50 µM |

Test system: HT-29
Assay: Growth inhibition of human HT-29 cells at cytotoxic IC50 level after 3 days by trypan blue dye exclusion assay
Type: functional
Conditions: not given
Method in brief: (§2)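 HT29 cells treated 48 h after seeding, dosed daily with daily medium change over three days; drug diluted in DMSO, controls 0.1% (v/v) DMSO. Cells trypsinized, mixed 1:1 with 0.04% trypan blue, live cells counted by hematimeter. Reported as mitotic index (treated/DMSO count); triplicates from two independent experiments.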

| Compound | growth inhibition (GI) |
| --- | --- |
| O=C1N/C(=N/c2csc(-c3ccc(Cl)cc3)c2)S/C1=C\c1ccc(F)cc1 | 25% |
| O=C1N/C(=N/c2csc(-c3ccc(Cl)cc3)c2)S/C1=C\c1ccc2ccccc2c1 | 50% |
| O=C1N/C(=N/c2csc(-c3ccc(Cl)cc3)c2)S/C1=C\c1ccc(Cl)cc1 | 25% |
| O=C1N/C(=N/c2nc(-c3ccc(Cl)cc3)cs2)S/C1=C\c1ccc2ccccc2c1 | <25% |
| Cc1ccc(/C=C2\S/C(=N\c3nc(-c4ccc(Cl)cc4)cs3)NC2=O)cc1 | <25% |

Test system: HT-29
Assay: Growth inhibition of human HT-29 cells at 10 uM after 3 days by trypan blue dye exclusion assay
Type: functional
Conditions: HT-29, 72 h, read-out: GI
Method in brief: as §2

| Compound | inhibition of growth at 10 µM |
| --- | --- |
| Cc1ccc(/C=C2\S/C(=N\c3nc(-c4ccc(Cl)cc4)cs3)NC2=O)cc1 | 40% |

Test system: HT-29
Assay: Growth inhibition of human HT-29 cells at 0.5 to 10 uM after 3 days by trypan blue dye exclusion assay
Type: functional
Conditions: not given
Method in brief: as §2

| Compound | growth inhibition (GI) |
| --- | --- |
| O=C1N/C(=N/c2nc(-c3ccc(Cl)cc3)cs2)S/C1=C\c1ccc2ccccc2c1 | <5% |
